Data: ChEMBL document CHEMBL1123867, “Anticonvulsant O-alkyl sulfamates. 2,3:4,5-Bis-O-(1-methylethylidene)-beta-D-fructopyranose sulfamate and related compounds” (1987)
Activity calls are given as the source filed them. The rule behind the calls is not given here.

Columns and labels:
Mus musculus [1] = assay: Anticonvulsant activity by using a standard maximal electroshock test (MES) in mice, by intraperitoneal administration of the compound; assay type: functional; details: ip
Procedure, shortened: (§1)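 Supramaximal electroshock: 50-mA current (60 Hz, 0.20 s) via corneal electrodes induced hind-limb tonic extension; inhibition of this component scored as activity. Mice dosed ip and/or po in aqueous solution or suspension (ca. 0.1% Tween 80, distilled water). Tested at 30, 60, 120 and 240 min (sometimes 45 min); ten mice per time point.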

Mus musculus [2] = assay: Anticonvulsant activity following p.o. administration by standard maximal electroshock test in mice.; assay type: functional; details: po; procedure, shortened: as §1
Mus musculus [3] = assay: Percentage block of the hind-limb tonic-extensor seizure was determined after application of an electric shock to mice for 60 min followed by 100 mg/kg intraperitoneal dose; assay type: functional; procedure, shortened: as §1
Mus musculus [4] = assay: Percentage block of the hind-limb tonic-extensor seizure was determined after application of an electric shock to mice for 120 min followed by 100 mg/kg intraperitoneal dose; assay type: functional; procedure, shortened: as §1
Mus musculus [5] = assay: Percentage block of the hind-limb tonic-extensor seizure was determined after application of an electric shock to mice for 120 min followed by 200 mg/kg peroral dose; assay type: functional; details: route oral; procedure, shortened: as §1
Mus musculus [6] = assay: Percentage block of the hind-limb tonic-extensor seizure was determined after application of an electric shock to mice for 30 min followed by 100 mg/kg intraperitoneal dose; assay type: functional; procedure, shortened: as §1
Mus musculus [7] = assay: Percentage block of the hind-limb tonic-extensor seizure was determined after application of an electric shock to mice for 30 min followed by 200 mg/kg peroral dose; assay type: functional; details: route oral; procedure, shortened: as §1
Mus musculus [8] = assay: Percentage block of the hind-limb tonic-extensor seizure was determined after application of an electric shock to mice for 240 min followed by 100 mg/kg intraperitoneal dose; assay type: functional; procedure, shortened: as §1
Mus musculus [9] = assay: Percentage block of the hind-limb tonic-extensor seizure was determined after application of an electric shock to mice for 240 min followed by 200 mg/kg peroral dose; assay type: functional; details: route oral; procedure, shortened: as §1
Mus musculus [10] = assay: Percentage block of the hind-limb tonic-extensor seizure was determined after application of an electric shock to mice for 60 min followed by 200 mg/kg peroral dose; assay type: functional; details: route oral
Procedure, shortened: (§2)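 Mouse MES test: supramaximal seizure from a 50-mA current (60 Hz, 0.20-s) through corneal electrodes. […] Ten mice per time point. Compound given in aqueous solution or in suspension in ca. 0.1% Tween 80 and distilled water. Free food and water except during testing.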

Mus musculus [11] = assay: Anticonvulsant activity by using a standard maximal electroshock test (MES) in mice, by 100 mg/kg intraperitoneal administration; i=inactive; assay type: functional, organism-based; design: dose 100 mg/kg; procedure, shortened: as §1
Mus musculus [12] = assay: Anticonvulsant activity by using a standard maximal electroshock test (MES) in mice, by 200 mg/kg intraperitoneal administration of the compound; I=inactive, 0-10% block; assay type: functional, organism-based; design: dose 200 mg/kg; procedure, shortened: as §1
Mus musculus [13] = assay: Anticonvulsant activity by using a standard maximal electroshock test (MES) in mice, by 400 mg/kg peroral administration of the compound; I=inactive, 0-10% block; assay type: functional, organism-based; design: dose 400 mg/kg; procedure, shortened: as §1
Mus musculus [14] = assay: Percentage block of the hind-limb tonic-extensor seizure was determined after application of an electric shock to mice for 60 min followed by 200 mg/kg intraperitoneal dose; assay type: functional; procedure, shortened: as §2
Mus musculus [15] = assay: Percentage block of the hind-limb tonic-extensor seizure was determined after application of an electric shock to mice for 60 min followed by 400 mg/kg peroral dose; assay type: functional; details: route oral; procedure, shortened: as §2
Mus musculus [16] = assay: Percentage block of the hind-limb tonic-extensor seizure was determined after application of an electric shock to mice for 120 min followed by 200 mg/kg intraperitoneal dose; assay type: functional; procedure, shortened: as §1
Mus musculus [17] = assay: Percentage block of the hind-limb tonic-extensor seizure was determined after application of an electric shock to mice for 120 min followed by 400 mg/kg peroral dose; assay type: functional; details: route oral; procedure, shortened: as §1
Mus musculus [18] = assay: Percentage block of the hind-limb tonic-extensor seizure was determined after application of an electric shock to mice for 30 min followed by 200 mg/kg intraperitoneal dose; assay type: functional; procedure, shortened: as §1
Mus musculus [19] = assay: Percentage block of the hind-limb tonic-extensor seizure was determined after application of an electric shock to mice for 30 min followed by 400 mg/kg peroral dose; assay type: functional; details: route oral; procedure, shortened: as §1
Mus musculus [20] = assay: Percentage block of the hind-limb tonic-extensor seizure was determined after application of an electric shock to mice for 240 min followed by 200 mg/kg intraperitoneal dose; assay type: functional; procedure, shortened: as §1
Mus musculus [21] = assay: Percentage block of the hind-limb tonic-extensor seizure was determined after application of an electric shock to mice for 240 min followed by 400 mg/kg peroral dose; assay type: functional; details: route oral; procedure, shortened: as §1
Mus musculus [22] = assay: Percentage block of the hind-limb tonic-extensor seizure was determined after application of an electric shock to mice for 30 min followed by 50 mg/kg intraperitoneal dose; assay type: functional; procedure, shortened: as §1
Mus musculus [23] = assay: Percentage block of the hind-limb tonic-extensor seizure was determined after application of an electric shock to mice for 60 min followed by 50 mg/kg intraperitoneal dose; assay type: functional; procedure, shortened: as §2
Mus musculus [24] = assay: Percentage block of the hind-limb tonic-extensor seizure was determined after application of an electric shock to mice for 120 min followed by 100 mg/kg peroral dose; assay type: functional; details: route oral; procedure, shortened: as §1
Mus musculus [25] = assay: Percentage block of the hind-limb tonic-extensor seizure was determined after application of an electric shock to mice for 30 min followed by 100 mg/kg peroral dose; assay type: functional; details: route oral; procedure, shortened: as §1
Mus musculus [26] = assay: Percentage block of the hind-limb tonic-extensor seizure was determined after application of an electric shock to mice for 120 min followed by 50 mg/kg intraperitoneal dose; assay type: functional; procedure, shortened: as §1
Mus musculus [27] = assay: Percentage block of the hind-limb tonic-extensor seizure was determined after application of an electric shock to mice for 240 min followed by 100 mg/kg peroral dose; assay type: functional; details: route oral; procedure, shortened: as §1
Mus musculus [28] = assay: Percentage block of the hind-limb tonic-extensor seizure was determined after application of an electric shock to mice for 240 min followed by 50 mg/kg intraperitoneal dose; assay type: functional; procedure, shortened: as §1
Mus musculus [29] = assay: Percentage block of the hind-limb tonic-extensor seizure was determined after application of an electric shock to mice for 60 min followed by 100 mg/kg peroral dose; assay type: functional; details: route oral; procedure, shortened: as §2
Mus musculus [30] = assay: Anticonvulsant activity by using a standard maximal electroshock test (MES) in mice, by 100 mg/kg intraperitoneal administration of the compound; I=inactive, 0-10% block; assay type: functional, organism-based; design: dose 100 mg/kg; procedure, shortened: as §1

Row | SMILES | ED50 (Mus musculus [1]) | ED50 (Mus musculus [2]) | Block (Mus musculus [3]) | Block (Mus musculus [4]) | Block (Mus musculus [5]) | Block (Mus musculus [6]) | Block (Mus musculus [7]) | Block (Mus musculus [8]) | Block (Mus musculus [9]) | Block (Mus musculus [10]) | also measured
1 | CC1(C)O[C@@H]2CO[C@@]3(COS(=O)(=O)N=[N+]=[N-])OC(C)(C)OC3[C@@H]2O1 (some centres not stated) | > 100 mg/kg | ~200 mg/kg | 40% | 50% | 70% | 20% | 30% | 30% | 100% | 50% | 
2 | CC1(C)OC2C3OC(C)(C)O[C@]3(COC(=O)Nc3ccccc3)OC[C@H]2O1 (some centres not stated) |  |  |  |  |  |  |  |  |  |  | ED50 (Mus musculus [11]): inactive; ED50 (Mus musculus [12]): inactive; ED50 (Mus musculus [13]): inactive; Block (Mus musculus [14]): 0%; Block (Mus musculus [15]): 0%; Block (Mus musculus [16]): 0%; Block (Mus musculus [17]): 0%; Block (Mus musculus [18]): 0%; Block (Mus musculus [19]): 0%; Block (Mus musculus [20]): 0%; Block (Mus musculus [21]): 0%
3 | NS(=O)(=O)OCCc1ccccc1 [SULFAMIC ACID PHENETHYL ESTER] | ~50 mg/kg | ~100 mg/kg | 100% | 70% | 100% | 90% | 70% | 20% | 80% | 100% | 
4 | CC1(C)O[C@@H]2[C@H](O1)[C@H]1OC(C)(C)OC1O[C@@H]2COS(N)(=O)=O (some centres not stated) | 175 mg/kg | > 200 mg/kg |  |  |  |  |  |  |  |  | Block (Mus musculus [14]): 40%; Block (Mus musculus [15]): 80%; Block (Mus musculus [16]): 50%; Block (Mus musculus [17]): 90%; Block (Mus musculus [18]): 20%; Block (Mus musculus [19]): 50%; Block (Mus musculus [20]): 30%; Block (Mus musculus [21]): 80%
5 | CN(C)S(=O)(=O)OC[C@@]12OC[C@H]3OC(C)(C)OC3C1OC(C)(C)O2 (some centres not stated) | > 100 mg/kg | > 200 mg/kg | 30% | 50% | 80% | 30% | 30% | 30% | 80% | 40% | 
6 | NS(=O)(=O)OCC1CCc2ccccc2C1 (configuration not stated) | 56 mg/kg | 82 mg/kg |  |  |  |  |  |  |  |  | Block (Mus musculus [22]): 30%; Block (Mus musculus [23]): 50%; Block (Mus musculus [24]): 80%; Block (Mus musculus [25]): 80%; Block (Mus musculus [26]): 0%; Block (Mus musculus [27]): 30%; Block (Mus musculus [28]): 0%; Block (Mus musculus [29]): 80%
7 | NS(=O)(=O)OCC(c1ccccc1)c1ccccc1 |  | 147 mg/kg | 0% | 0% | 80% | 0% | 80% | 0% | 100% | 70% | ED50 (Mus musculus [30]): inactive
8 | NS(=O)(=O)OCC1COc2ccccc2O1 (configuration not stated) | ~100 mg/kg | 118 mg/kg | 60% | 30% | 80% |  | 100% | 0% | 80% | 100% | 
9 | NS(=O)(=O)OCC1CCCCO1 (configuration not stated) | 195 mg/kg | 154 mg/kg |  |  |  |  |  |  |  |  | 
10 | CC1(C)OC2C3OC4(CCCCC4)O[C@@H]3CO[C@@]2(COS(N)(=O)=O)O1 (some centres not stated) |  | > 400 mg/kg | 0% | 0% | 20% | 0% | 10% | 0% | 20% | 0% | ED50 (Mus musculus [30]): inactive
11 | CC1(C)OC[C@@H]2O[C@@]3(COS(N)(=O)=O)OC(C)(C)OC3[C@@H]2O1 (some centres not stated) | 100 mg/kg | 150 mg/kg | 50% | 20% | 70% | 30% | 70% | 0% | 50% | 80% | 
